Converted amounts (≈) assume the structure as drawn. The source made the active and inactive calls. No cut-off for these calls is given here.
Tests used:
[1] = tested on: Mycobacterium tuberculosis; experiment: Antibacterial activity against Mycobacterium tuberculosis H37Rv after 6 days by Alamar blue dye-based colorimetric assay; format: functional; conditions: 144 h
How it was run: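 M. tuberculosis H37Rv grown to early-mid log phase in Middlebrook 7H9 with 10% OADC and 0.05% Tween 80, added to 1:2 serial compound dilutions, and grown for 6 days at 37°C. Alamar blue then added for a further 24 h. MIC taken as the concentration preventing visible growth and Alamar blue reduction in all replicates.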

Staphylococcus aureus [2] = experiment: Antibacterial activity against methicillin-resistant Staphylococcus aureus BAA 1762 after 18 to 24 hrs by Alamar blue dye-based colorimetric assay; format: functional
Francisella tularensis = experiment: Antibacterial activity against Francisella tularensis LVS after 18 to 24 hrs by Alamar blue dye-based colorimetric assay; format: functional
[3] = target: T1, 3-oxoacyl-[acyl-carrier-protein] synthase 2 (Staphylococcus aureus, UniProt Q5TKS0); experiment: Binding affinity to Staphylococcus aureus wild type FabF expressed in Escherichia coli BL21 (DE3) PlysS cells by intrinsic tryptophan fluorescence quenching-based fluorimetric method
T1 sequence (Q5TKS0 whole entry): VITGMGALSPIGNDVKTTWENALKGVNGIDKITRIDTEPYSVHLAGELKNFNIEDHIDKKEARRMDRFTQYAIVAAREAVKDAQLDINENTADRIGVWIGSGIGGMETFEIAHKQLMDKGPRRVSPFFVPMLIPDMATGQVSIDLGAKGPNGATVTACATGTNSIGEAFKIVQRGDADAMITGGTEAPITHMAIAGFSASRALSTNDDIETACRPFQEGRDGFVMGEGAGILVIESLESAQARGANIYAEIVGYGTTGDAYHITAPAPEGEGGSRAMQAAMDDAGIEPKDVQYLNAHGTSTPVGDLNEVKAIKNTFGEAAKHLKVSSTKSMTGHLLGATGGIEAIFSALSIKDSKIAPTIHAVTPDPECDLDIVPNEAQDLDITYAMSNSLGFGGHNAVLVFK

Staphylococcus aureus [4] = experiment: Antibacterial activity against methicillin-sensitive Staphylococcus aureus RN4220 after 18 to 24 hrs by Alamar blue dye-based colorimetric assay; format: functional
How it was run: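 Two-fold serial dilutions from 512 down to 0.25 μg/mL in CAMHB (microbroth dilution); incubated 37 °C for 18–24 h, then Alamar Blue added for a further 4 h. Absorbance read at 570 and 600 nm; percent growth reduction plotted against concentration, MIC90 from non-linear regression; growth and MICs confirmed by optical density.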

Yersinia pestis = experiment: Antibacterial activity against Yersinia pestis A1122 after 18 to 24 hrs by Alamar blue dye-based colorimetric assay; format: functional
[5] = target: 3-oxoacyl-[acyl-carrier-protein] synthase 2 (Staphylococcus aureus, UniProt Q5TKS0, C165Q); experiment: Binding affinity to Staphylococcus aureus FabF C165Q mutant expressed in Escherichia coli BL21 (DE3) PlysS cells by intrinsic tryptophan fluorescence quenching-based fluorimetric method
How it was run: (§1)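 Kd by quenching of intrinsic tryptophan fluorescence (excitation 280 nm, emission 337 nm). Inhibitor stocks in DMSO or buffer were titrated into 1 μM His-tag-purified enzyme in 50 mM Tris-HCl, 150 mM NaCl, 1 mM DTT, pH 8.5. mtFabB was expressed in M. smegmatis MC²155; saFabF was expressed in E. coli BL21(DE3) pLysS.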

[6] = tested on: Burkholderia pseudomallei; experiment: Antibacterial activity against Burkholderia pseudomallei after 18 to 24 hrs by Alamar blue dye-based colorimetric assay; format: functional
Staphylococcus aureus [7] = experiment: Antibacterial activity against methicillin-resistant Staphylococcus aureus BAA 1762 infected in Swiss Webster mouse assessed as increase in survival rate at 100 mg/kg, sc administered 1 and 25 hrs post infection measured twice a day for 5 days relative to vehicle-treated control; format: functional, organism-based
How it was run: (§2)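 Mice made neutropenic with cyclophosphamide 4 days and 1 day before infection. MRSA BAA 1762 was given IP as 0.5 mL of 5×10⁷ cells/mL in BHI. Analogues in water/ethanol, or vancomycin in water, were dosed SC at 100 mg/kg/inj at 1 and 25 h post infection. Survival was checked every 12 h for 5 days, n=6–7 per group. Average survival time was compared with vehicle by one-tailed t test.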

Staphylococcus aureus [8] = experiment: Antibacterial activity against methicillin-resistant Staphylococcus aureus BAA 1762 infected in sc dosed Swiss Webster mouse assessed as increase in survival rate administered 1 and 25 hrs post infection measured twice a day for 5 days; format: functional; conditions: BAA 1762, sc; how it was run: as §2
Staphylococcus aureus [9] = experiment: Antibacterial activity against methicillin-resistant Staphylococcus aureus BAA 1762 infected in Swiss Webster mouse assessed as survival time at 100 mg/kg, sc administered 1 and 25 hrs post infection measured twice a day for 5 days; format: functional; how it was run: as §2
Klebsiella pneumoniae [10] = experiment: Antibacterial activity against Klebsiella pneumoniae KPC2ST258 infected in Swiss Webster mouse assessed as survival time at 100 mg/kg, sc administered 1, 12 and 24 hrs post infection measured every 12 hrs for 7 days; format: functional
How it was run: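 K. pneumoniae KPC2ST258 was given IP as 5×10⁶ cfu in BHI broth. Drugs in saline/PEG400/ethanol (40/20/40) were injected SC at 100 mg/kg/inj at 1, 12 and 24 h post infection. Mice were checked every 12 h for 7 days, n=8–10 per group. Average survival time was compared with vehicle by one-tailed t test.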

Klebsiella pneumoniae [11] = experiment: Antibacterial activity against Klebsiella pneumoniae KPC2ST258 after 18 to 24 hrs by Alamar blue dye-based colorimetric assay; format: functional, organism-based
[12] = tested on: Mycobacterium tuberculosis; experiment: Binding affinity to Mycobacterium tuberculosis wild type FabB expressed in Mycobacterium smegmatis MC2 155 by WaterLOGSY-based competition assay
[13] = Binding affinity to Mycobacterium tuberculosis wild type FabB expressed in Mycobacterium smegmatis MC2 155 by intrinsic tryptophan fluorescence quenching-based fluorimetric method; how it was run: as §1

Row | Molecule | MIC90 [1] | MIC90 (Staphylococcus aureus [2]) | MIC90 (Francisella tularensis) | MIC90 (Staphylococcus aureus [4]) | MIC90 (Yersinia pestis) | Activity [6] | other results
1 | C=C/C(C)=C/[C@@]1(C)SC(=O)C(CCCCc2ccc(Br)cc2)=C1O | 12.5 µg/mL (≈ 30.7 µM) | 50 µg/mL (≈ 123 µM) | 2.2 µg/mL (≈ 5.4 µM) | 32 µg/mL (≈ 78.6 µM) | > 250 µg/mL | – | Kd [3]: 92 µM
2 | C=C/C(C)=C/[C@@]1(C)SC(=O)C(C(=O)CCCCCN=[N+]=[N-])=C1O | – | 16 µg/mL (≈ 47.7 µM) | – | 16 µg/mL (≈ 47.7 µM) | – | – | –
3 | C=C/C(C)=C/[C@@]1(C)SC(=O)C(CCc2ccc(C)cc2)=C1O | – | > 100 µg/mL | 3.4 µg/mL (≈ 10.8 µM) | > 64 µg/mL | > 250 µg/mL | – | –
4 | C=C/C(C)=C/[C@@]1(C)SC(=O)C(C(=O)CCCCCc2ccc(-c3ccccc3)cc2)=C1O | 50 µg/mL (≈ 112 µM) | 1 µg/mL (≈ 2.24 µM) | 0.21 µg/mL (≈ 0.47 µM) | 0.5 µg/mL (≈ 1.12 µM) | > 250 µg/mL | inactive | Kd [5]: 33 µM; Kd [3]: 35.2 µM; Activity (Staphylococcus aureus [7]): Active
5 | CN[C@H](CC(C)C)C(=O)N[C@H]1C(=O)N[C@@H](CC(N)=O)C(=O)N[C@H]2C(=O)N[C@H]3C(=O)N[C@H](C(=O)N[C@H](C(=O)O)c4cc(O)cc(O)c4-c4cc3ccc4O)[C@H](O)c3ccc(c(Cl)c3)Oc3cc2cc(c3O[C@@H]2O[C@H](CO)[C@@H](O)[C@H](O)[C@H]2O[C@H]2C[C@](C)(N)[C@H](O)[C@H](C)O2)Oc2ccc(cc2Cl)[C@H]1O [VANCOMYCIN] | – | – | – | – | – | – | ED50 (Staphylococcus aureus [8]): < 30 mg/kg; MSD (Staphylococcus aureus [9]): 5 days
6 | C=C/C(C)=C/[C@@]1(C)SC(=O)C(CCC)=C1O | 25 µg/mL (≈ 105 µM) | > 200 µg/mL | 25.8 µg/mL (≈ 108 µM) | > 200 µg/mL | > 250 µg/mL | inactive | –
7 | C=C/C(C)=C/[C@@]1(C)SC(=O)C(C(=O)OC)=C1O | 100 µg/mL (≈ 393 µM) | > 64 µg/mL | 58.2 µg/mL (≈ 229 µM) | > 64 µg/mL | > 250 µg/mL | inactive | –
8 | GENTAMICIN | – | – | – | – | – | – | MSD (Klebsiella pneumoniae [10]): 6.2 days; MIC (Klebsiella pneumoniae [11]): < 1 µg/mL
9 | C=C/C(C)=C/[C@@]1(C)SC(=O)C(CCCCn2cc(CNC(=O)[C@H](O)C(C)(C)CO)nn2)=C1O | > 100 µg/mL | > 100 µg/mL | 250 µg/mL (≈ 522 µM) | > 64 µg/mL | > 250 µg/mL | – | –
10 | C=C/C(C)=C/[C@@]1(C)SC(=O)C(C(=O)c2ccccc2C(=O)O)=C1O | 50 µg/mL (≈ 145 µM) | 32 µg/mL (≈ 92.9 µM) | 15.9 µg/mL (≈ 46.2 µM) | 32 µg/mL (≈ 92.9 µM) | > 250 µg/mL | inactive | –
11 | C=C/C(C)=C/[C@@]1(C)SC(=O)C(C(=O)CCC)=C1O | 100 µg/mL (≈ 375 µM) | 32 µg/mL (≈ 120 µM) | 1.8 µg/mL (≈ 6.76 µM) | 16 µg/mL (≈ 60.1 µM) | > 250 µg/mL | inactive | –
12 | C=C/C(C)=C/[C@@]1(C)SC(=O)C=C1OCC(=O)NCCn1cc(CNC(=O)[C@H](O)C(C)(C)CO)nn1 | 100 µg/mL (≈ 197 µM) | > 64 µg/mL | 159 µg/mL (≈ 313 µM) | > 64 µg/mL | – | – | Activity [12]: inactive
13 | C=C/C(C)=C/[C@@]1(C)SC(=O)C=C1OCC(=O)NCCNC(=O)OC(C)(C)C | > 100 µg/mL | > 64 µg/mL | 54 µg/mL (≈ 136 µM) | > 64 µg/mL | – | – | Ki [13]: > 200 µM; Activity [12]: inactive

Reference: ChEMBL document CHEMBL4425098, “Thiolactomycin-Based Inhibitors of Bacterial β-Ketoacyl-ACP Synthases with in Vivo Activity” (J Med Chem, 2016)
